Measurements of several laboratories.
Compare with care: the assays were run in different laboratories.
PADI1: Protein-arginine deiminase type-1 (PADI1, Homo sapiens, UniProt Q9ULC6)
KDR: Vascular endothelial growth factor receptor 2 (KDR, Homo sapiens, UniProt P35968)
CDK16: Cyclin-dependent kinase 16 (CDK16, Homo sapiens, UniProt Q00536)
ATAD2 bromodomain: ATPase family AAA domain-containing protein 2, bromodomain (ATAD2, Homo sapiens, UniProt Q6PL18)

CC(C)(C)n1nnc([C@H](CCCNC(=N)CF)NC(=O)c2ccc(-c3ccccc3)cc2)n1  kinact/KI (PADI1; enzyme activity, inhibitor): 14.4 M⁻¹ s⁻¹
CN(C)C1CCN(CC#Cc2nn(C3CCCC3)c3nc(NCc4ccccc4)ncc23)C1 (stereo not shown)  inhibition (cGMP-dependent protein kinase 2 (PRKG2, Homo sapiens, UniProt Q13237); enzyme activity, inhibitor, FRET; 0.1 µM): 7%
CC(C)(C)n1nnc([C@H](CCCNC(=N)CCl)NC(=O)c2ccc(-c3ccccc3)cc2)n1  kinact/KI (PADI1; enzyme activity, inhibitor): 46.2 M⁻¹ s⁻¹
COc1ccc(NC(=O)c2c(Nc3ccccc3)sc(C#N)c2NC(=O)CNc2ccc([N+](=O)[O-])cc2)cc1  remaining activity (KDR; enzyme activity, inhibitor; 1 µM): 79.1%
N=C(CF)NCCC[C@H](NC(=O)c1ccccc1C(=O)O)c1nn[nH]n1  kinact/KI (PADI1; enzyme activity, inhibitor): 1360 M⁻¹ s⁻¹
NS(=O)(=O)c1ccc(Nc2nc(-c3ccc(F)cc3)c3ccccc3n2)cc1  remaining binding (ATPase family AAA domain-containing protein 2 (ATAD2, Homo sapiens, UniProt Q6PL18); binding, competition with immobilised ligand; 1 µM): 85%
Nc1ncnc2occ(-c3ccc(NC(=O)Nc4cc(C(F)(F)F)ccc4F)cc3)c12  remaining activity (Phosphatidylinositol 5-phosphate 4-kinase type-2 beta (PIP4K2B, Homo sapiens, UniProt P78356); enzyme activity, inhibitor; 20 µM): 100%
Cn1c2c(Cl)c(Cl)ccc2c2cc[nH]c(=O)c21  ΔTm (CDK16; thermal stability, DSF; 10 µM): 0 °C
CC(C)(C)n1nnc([C@H](CCCNC(=N)CF)NC(=O)c2ccccc2C(=O)O)n1  kinact/KI (PADI1; enzyme activity, inhibitor): 1670 M⁻¹ s⁻¹
Cc1ccc(C(=O)Nc2ccc(CN3CCN(C)CC3)c(C(F)(F)F)c2)cc1C#Cc1cnc2cccnn12  remaining signal (1-phosphatidylinositol 3-phosphate 5-kinase (PIKFYVE, Homo sapiens, UniProt Q9Y2I7); cell-free assay; 23.5 nM): 100%
Cc1cc2c(cc1N1C(=O)c3cccc4c(Cl)ccc(c34)C1=O)n(C)c(=O)n2C  ΔTm (ATAD2 bromodomain; thermal stability, DSF; 10 µM): 0 °C
CC(=O)NCCc1c[nH]c2ccc(O)cc12  Km (Sulfotransferase 1C4 (SULT1C4, Homo sapiens, UniProt O75897); enzyme activity, substrate; pH 7): 45.7 µM
NCCCC[C@H](NC(=O)[C@@H]1CCCN1C(=O)[C@@H]1CSSC[C@H](NC(=O)CNC(=O)CNC(=O)CN)C(=O)N[C@@H](Cc2ccc(O)cc2)C(=O)N[C@@H](Cc2ccccc2)C(=O)N[C@@H](CCC(N)=O)C(=O)N[C@@H](CC(N)=O)C(=O)N1)C(=O)NCC(N)=O  Emax (Vasopressin V1a receptor (AVPR1A, Homo sapiens, UniProt P37288); calcium signal, agonist; CHO-S): 41%
COc1ccc(NC(=O)c2c(Nc3ccccc3)sc(C(=O)NN=Cc3ccc(OC)c(O)c3)c2NC(C)=O)cc1  remaining activity (KDR; enzyme activity, inhibitor; 1 µM): 63.2%
CC(=O)NCCc1ccc(O)c(-c2c(O)c(O)c3c(c2O)C(=O)c2c(cc(O)c(C(=O)O)c2C(=O)O)C3=O)c1  inhibition (Glycogen synthase kinase-3 beta (GSK3B, Homo sapiens, UniProt P49841); enzyme activity, inhibitor, ADP detection; 100 µM): 75.3%
COc1ccc(NC(=O)c2c(Nc3ccccc3)sc(C#N)c2NC(=O)CNc2ccc(Cl)cc2)cc1  remaining activity (KDR; enzyme activity, inhibitor; 10 µM): 29.6%
CC1(C)NC(=O)c2[nH]c3c(Cl)c(Cl)ccc3c2C1C#N (stereo not shown)  ΔTm (CDK16; thermal stability, DSF; 10 µM): 0.4 °C
COc1ccc(NC(=O)c2c(Nc3ccccc3)sc(C(=O)NN=Cc3ccc(Cl)cc3)c2NC(C)=O)cc1  remaining activity (KDR; enzyme activity, inhibitor; 0.1 µM): 88.3%
N=C(CCl)NCCC[C@H](NC(=O)c1ccc(-c2ccccc2)cc1)c1nn[nH]n1  kinact/KI (PADI1; enzyme activity, inhibitor): 51.7 M⁻¹ s⁻¹
COc1ccc(NC(=O)c2c(Nc3ccccc3)sc(C(=O)NN=Cc3cc(OC)c(OC)c(OC)c3)c2NC(C)=O)cc1  remaining activity (KDR; enzyme activity, inhibitor; 0.1 µM): 95.4%
Oc1ccc(-c2nc(-c3ccncc3)c(-c3ccc(F)cc3)[nH]2)cc1  ΔTm (ATAD2 bromodomain; thermal stability, DSF; 10 µM): 0.05 °C
COc1ccc(NC(=O)c2c(Nc3ccccc3)sc(C#N)c2NC(=O)CNc2ccc(Br)cc2)cc1  remaining activity (KDR; enzyme activity, inhibitor; 10 nM): 93%
N=C(CF)NCCC[C@H](NC(=O)c1ccccc1)c1nn[nH]n1  kinact/KI (PADI1; enzyme activity, inhibitor): 5.75 M⁻¹ s⁻¹
CC[C@H]1OC(=O)[C@H](C)[C@@H](O[C@H]2C[C@@](C)(OC)[C@@H](O)[C@H](C)O2)[C@H](C)[C@@H](O[C@@H]2O[C@H](C)C[C@H](N(C)C)[C@H]2O)[C@](C)(O)C[C@@H](C)C(=O)[C@H](C)[C@@H](O)[C@]1(C)O  Emax (Motilin receptor (MLNR, Homo sapiens, UniProt O43193); inositol phosphate, agonist, TR-FRET; AD293): 100%
COc1ccc(C=NNC(=O)c2sc(Nc3ccccc3)c(C(=O)Nc3ccc(OC)cc3)c2NC(C)=O)cc1  remaining activity (KDR; enzyme activity, inhibitor; 10 nM): 96%
